The values below come from ChEMBL document CHEMBL4257478, “Design, synthesis and evaluation of (R)-3-(7-(methyl(7H-pyrrolo[2,3-d]pyrimidin-4-yl)amino)-5-azaspiro[2.4]heptan-5-yl)-3-oxopropanenitrile as a JAK1-selective inhibitor” (Medchemcomm, 2018).

As a reminder, the IC50 is the concentration needed to halve the response being measured. By inhibition is commonly meant the drop in the measured response relative to a control, in per cent.

Experiment [1] has as its target Tyrosine-protein kinase JAK2 (Homo sapiens, UniProt O60674). The experiment in a line: Inhibition of human JAK2 using KTFCGTPEYLAPEVRREPRILSEEEQEMFRDFDYIADWC as substrate after 40 mins in presence of [gamma-33P-ATP] by scintillation counting method.
Experiment [2] concerns the target T1, Tyrosine-protein kinase JAK1 (Homo sapiens, UniProt P23458). The experiment in a line: Inhibition of human JAK1 using GEEPLYWSFPAKKK as substrate after 40 mins in presence of [gamma-33P-ATP] by scintillation counting method.
The species named for another experiment is Homo sapiens. Kind of experiment: Selectivity index, ratio of IC50 for human JAK2 to IC50 for human JAK1. Put shortly: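 Kinase activity assays run as a commercial service at Km ATP; IC50 values fitted from concentration-response data; ratio of JAK2 to JAK1 IC50.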
Experiment [3] has as its target T1, Tyrosine-protein kinase JAK1. Kind of experiment: Inhibition of human JAK1 at 1 uM using GEEPLYWSFPAKKK as substrate after 40 mins in presence of [gamma-33P-ATP] by scintillation counting method relative to control.

T1 sequence (P23458 whole entry): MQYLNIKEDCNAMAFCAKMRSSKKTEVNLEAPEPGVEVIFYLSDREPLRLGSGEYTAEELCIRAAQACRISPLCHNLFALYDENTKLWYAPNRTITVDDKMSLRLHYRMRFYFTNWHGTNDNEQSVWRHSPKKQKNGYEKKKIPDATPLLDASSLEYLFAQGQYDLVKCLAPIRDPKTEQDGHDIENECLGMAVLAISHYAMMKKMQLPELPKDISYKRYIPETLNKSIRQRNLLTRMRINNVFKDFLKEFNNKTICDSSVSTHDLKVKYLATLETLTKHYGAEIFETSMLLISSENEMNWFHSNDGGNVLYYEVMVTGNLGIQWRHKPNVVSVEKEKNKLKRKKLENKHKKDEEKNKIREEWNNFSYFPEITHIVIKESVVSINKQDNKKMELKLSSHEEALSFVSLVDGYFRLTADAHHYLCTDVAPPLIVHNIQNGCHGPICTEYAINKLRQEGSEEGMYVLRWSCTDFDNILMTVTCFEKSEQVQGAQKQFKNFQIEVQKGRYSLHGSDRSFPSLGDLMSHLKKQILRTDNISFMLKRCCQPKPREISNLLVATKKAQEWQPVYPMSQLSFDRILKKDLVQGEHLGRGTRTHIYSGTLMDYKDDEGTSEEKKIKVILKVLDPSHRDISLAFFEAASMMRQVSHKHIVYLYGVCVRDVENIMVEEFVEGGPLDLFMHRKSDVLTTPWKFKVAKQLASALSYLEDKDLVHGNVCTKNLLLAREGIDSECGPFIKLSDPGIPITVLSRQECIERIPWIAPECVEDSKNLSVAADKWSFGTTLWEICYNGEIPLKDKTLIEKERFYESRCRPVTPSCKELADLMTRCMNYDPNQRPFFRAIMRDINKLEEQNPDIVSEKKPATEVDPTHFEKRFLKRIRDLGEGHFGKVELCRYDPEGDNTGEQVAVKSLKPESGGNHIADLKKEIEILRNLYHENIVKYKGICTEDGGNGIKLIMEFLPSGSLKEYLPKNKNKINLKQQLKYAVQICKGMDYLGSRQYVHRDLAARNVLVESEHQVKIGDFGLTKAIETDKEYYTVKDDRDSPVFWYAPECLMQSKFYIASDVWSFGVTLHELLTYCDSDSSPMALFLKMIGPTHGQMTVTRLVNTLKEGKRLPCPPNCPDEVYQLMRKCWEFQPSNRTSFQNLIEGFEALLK
Chain of Tyrosine-protein kinase JAK2 (O60674 whole entry): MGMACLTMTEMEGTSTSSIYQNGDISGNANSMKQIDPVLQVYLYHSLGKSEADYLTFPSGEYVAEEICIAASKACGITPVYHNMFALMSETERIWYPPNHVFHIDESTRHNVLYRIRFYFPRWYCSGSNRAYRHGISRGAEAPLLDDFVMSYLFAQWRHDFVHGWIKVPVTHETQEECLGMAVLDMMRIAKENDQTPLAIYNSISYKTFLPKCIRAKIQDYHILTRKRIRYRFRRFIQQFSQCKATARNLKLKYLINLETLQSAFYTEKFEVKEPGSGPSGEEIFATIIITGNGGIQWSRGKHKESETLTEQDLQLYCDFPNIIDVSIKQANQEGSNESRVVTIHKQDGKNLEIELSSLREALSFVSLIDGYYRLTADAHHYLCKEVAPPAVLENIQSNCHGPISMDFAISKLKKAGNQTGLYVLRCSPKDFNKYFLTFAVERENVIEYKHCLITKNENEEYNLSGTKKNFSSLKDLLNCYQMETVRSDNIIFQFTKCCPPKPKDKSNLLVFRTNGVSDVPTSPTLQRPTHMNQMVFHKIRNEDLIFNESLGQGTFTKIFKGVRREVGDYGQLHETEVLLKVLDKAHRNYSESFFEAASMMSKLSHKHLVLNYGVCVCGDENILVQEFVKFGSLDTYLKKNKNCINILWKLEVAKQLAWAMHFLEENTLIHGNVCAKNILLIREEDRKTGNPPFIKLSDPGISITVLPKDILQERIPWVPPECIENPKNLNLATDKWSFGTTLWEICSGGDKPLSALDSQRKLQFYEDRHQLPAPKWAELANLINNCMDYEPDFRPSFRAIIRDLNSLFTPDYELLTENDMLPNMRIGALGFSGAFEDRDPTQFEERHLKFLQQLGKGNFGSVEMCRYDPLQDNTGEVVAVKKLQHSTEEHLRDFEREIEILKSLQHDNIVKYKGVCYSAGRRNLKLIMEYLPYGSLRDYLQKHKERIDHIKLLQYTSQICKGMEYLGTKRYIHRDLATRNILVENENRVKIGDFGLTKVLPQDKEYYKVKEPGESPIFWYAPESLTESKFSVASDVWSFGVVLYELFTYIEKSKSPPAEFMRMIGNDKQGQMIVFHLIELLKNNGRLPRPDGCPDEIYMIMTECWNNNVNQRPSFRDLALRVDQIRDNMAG

In the case of `CN(c1ncnc2[nH]ccc12)[C@H]1CN(C(=O)c2ccc(C#N)cc2)CC12CC2`, the IC50 in experiment [1] stood at 4500 nM; in experiment [2] it was 190 nM. In addition, the Ratio IC50 in the experiment listed under Homo sapiens stood at 24.
In the case of `CC(C)CC(=O)N1C[C@H](N(C)c2ncnc3[nH]ccc23)C2(CC2)C1`, the IC50 in experiment [1] is 1100 nM; in experiment [2], 77 nM. Besides, the Ratio IC50 in the experiment filed under Homo sapiens was found to be 14.
Regarding `CN(c1ncnc2[nH]ccc12)[C@H]1CN(C(=O)c2cccc(C#N)c2)CC12CC2`, the IC50 worked out at 7400 nM in experiment [1] and 100 nM in experiment [2]. In addition, the Ratio IC50 in the experiment filed under Homo sapiens was 74.
The matching figures for `COc1ccc(S(=O)(=O)N2C[C@H](N(C)c3ncnc4[nH]ccc34)C3(CC3)C2)cc1`: 180 nM, 9.3 nM and 19.
On to `CC(C)C(=O)N1C[C@H](N(C)c2ncnc3[nH]ccc23)C2(CC2)C1`, for which the figures for the IC50 in experiment [1] and in experiment [2] were 2800 nM and 170 nM, respectively. Moreover, in the experiment listed under Homo sapiens, the Ratio IC50 was found to be 16.
In the case of `CN(c1ncnc2[nH]ccc12)[C@H]1CN(C(=O)Nc2ccc(F)cc2)CC12CC2`, the figures for the IC50 in experiment [1] and in experiment [2] were 1000 nM and 23 nM, respectively. Besides, the Ratio IC50 in the experiment listed under Homo sapiens turned out to be 43.
In the case of `CC(C)COC(=O)N1C[C@H](N(C)c2ncnc3[nH]ccc23)C2(CC2)C1`, the IC50 in experiment [1] stood at 1200 nM; in experiment [2], 34 nM. Also, the Ratio IC50 in the experiment filed under Homo sapiens came out at 35.
Turning to `Cc1ccc(NC(=O)N2C[C@H](N(C)c3ncnc4[nH]ccc34)C3(CC3)C2)cc1Cl`, the IC50 came to 1300 nM in experiment [1] and 85 nM in experiment [2]. Further, the Ratio IC50 in the experiment listed under Homo sapiens was found to be 15.
In the case of `CN(c1ncnc2[nH]ccc12)[C@H]1CN(C(=O)Nc2ccc(Cl)cc2Cl)CC12CC2`, the IC50 is 4700 nM in experiment [1] and 120 nM in experiment [2]. Moreover, in the experiment listed under Homo sapiens, the Ratio IC50 is 39.
`CN(c1ncnc2[nH]ccc12)[C@H]1CN(C(=O)Nc2cccc(Cl)c2Cl)CC12CC2`: the results for the IC50 in experiment [1] and in experiment [2] were 1300 nM and 74 nM, respectively. Also, the Ratio IC50 in the experiment listed under Homo sapiens came out at 18.
Turning to `CN(c1ncnc2[nH]ccc12)[C@H]1CN(C(=O)c2ccco2)CC12CC2`, the results for the IC50 in experiment [1] and in experiment [2] were 930 nM and 53 nM, respectively. Besides, in the experiment listed under Homo sapiens, the Ratio IC50 came out at 18.
Taken in the same sequence, the figures for `CN(c1ncnc2[nH]ccc12)[C@H]1CN(C(=S)CC#N)CC12CC2` were 160 nM, 20 nM and 8.
Regarding `CN(c1ncnc2[nH]ccc12)[C@H]1CN(Cc2ccccc2)CC12CC2`, the IC50 came out at 98000 nM in experiment [1] and 120 nM in experiment [2]. The Ratio IC50 in the experiment listed under Homo sapiens worked out at 820.
In the case of `CN(c1ncnc2[nH]ccc12)[C@H]1CN(S(=O)(=O)c2ccccc2F)CC12CC2`, the IC50 in experiment [1] amounted to 97 nM; in experiment [2] it was 13 nM. Moreover, the Ratio IC50 in the experiment filed under Homo sapiens is 7.5.
On to `CN(c1ncnc2[nH]ccc12)[C@H]1CN(S(=O)(=O)c2ccc(F)cc2)CC12CC2`, for which the IC50 in experiment [1] was found to be 50 nM; in experiment [2], 9.4 nM. In the experiment listed under Homo sapiens, the Ratio IC50 stood at 5.3.
Taken in the same sequence, the figures for `CNC(=O)CC(=O)N1C[C@H](N(C)c2ncnc3[nH]ccc23)C2(CC2)C1` were 13000 nM, 670 nM and 19.
`CN(c1ncnc2[nH]ccc12)[C@H]1CN(S(=O)(=O)c2ccc(C#N)cc2)CC12CC2`: the IC50 is 1100 nM in experiment [1] and 9.8 nM in experiment [2]. Besides, the Ratio IC50 in the experiment filed under Homo sapiens amounted to 110.
As for `CCCCN1C[C@H](N(C)c2ncnc3[nH]ccc23)C2(CC2)C1`, the half-maximal inhibitory concentration (IC50) in experiment [1] was 15000 nM; in experiment [2], 230 nM. In addition, the Ratio IC50 in the experiment listed under Homo sapiens is 65.
As for `CN(c1ncnc2[nH]ccc12)[C@H]1CN(C(=O)CN=[N+]=[N-])CC12CC2`, the IC50 in experiment [1] was 250 nM; in experiment [2], 21 nM. Moreover, the Ratio IC50 in the experiment filed under Homo sapiens stood at 12.
As to `N#CCC(=O)N1CCCC(COc2ncnc3[nH]ccc23)C1` (stereo unspecified), the inhibition in experiment [3] turned out to be 30%.
Turning to `CN(c1ncnc2[nH]ccc12)[C@H]1CN(C(=O)c2ccncc2)CC12CC2`, the IC50 in experiment [1] stood at 6500 nM; in experiment [2], 140 nM. Besides, the Ratio IC50 in the experiment filed under Homo sapiens came to 46.
On to `CN(c1ncnc2[nH]ccc12)C1CN(C(=O)CC#N)CC12CC2` (racemic), for which, in experiment [3], the inhibition amounted to 95%.
For `CN(c1ncnc2[nH]ccc12)[C@H]1CN(S(=O)(=O)c2cccc(F)c2)CC12CC2`, the IC50 was found to be 8.4 nM in experiment [1] and 2.8 nM in experiment [2]. Besides, the Ratio IC50 in the experiment listed under Homo sapiens worked out at 3.
With `CN(c1ncnc2[nH]ccc12)[C@H]1CN(S(=O)(=O)N2CCCCC2)CC12CC2`, the results for the IC50 in experiment [1] and in experiment [2] were 150 nM and 15 nM, respectively. The Ratio IC50 in the experiment filed under Homo sapiens was found to be 10.
In the case of `CCN1C[C@H](N(C)c2ncnc3[nH]ccc23)C2(CC2)C1`, the results for the IC50 in experiment [1] and in experiment [2] were 30000 nM and 1400 nM, respectively. Further, the Ratio IC50 in the experiment listed under Homo sapiens came out at 21.
The matching figures for `CN(c1ncnc2[nH]ccc12)[C@H]1CN(C(=O)Nc2cc(Cl)ccc2Cl)CC12CC2`: 2800 nM, 54 nM and 52.
For `CN(c1ncnc2[nH]ccc12)[C@H]1CN(S(=O)(=O)c2ccccc2[N+](=O)[O-])CC12CC2`, the IC50 in experiment [1] was 470 nM; in experiment [2], 26 nM. For the same compound, in the experiment listed under Homo sapiens, the Ratio IC50 was found to be 18.
Turning to `CC(=O)N1CCC(C(=O)N2C[C@H](N(C)c3ncnc4[nH]ccc34)C3(CC3)C2)CC1`, the IC50 came out at 2500 nM in experiment [1] and 180 nM in experiment [2]. The Ratio IC50 in the experiment filed under Homo sapiens was found to be 14.
With `CN(c1ncnc2[nH]ccc12)[C@H]1CN(C(=O)Nc2ccccc2)CC12CC2`, the IC50 came to 420 nM in experiment [1] and 12 nM in experiment [2]. Besides, the Ratio IC50 in the experiment filed under Homo sapiens stood at 35.
For the compound `CN(c1ncnc2[nH]ccc12)[C@H]1CN(S(=O)(=O)c2ccccc2)CC12CC2`, the IC50 in experiment [1] turned out to be 51 nM; in experiment [2], 9 nM. Besides, in the experiment listed under Homo sapiens, the Ratio IC50 is 5.7.
As to `CN(c1ncnc2[nH]ccc12)[C@H]1CN(S(=O)(=O)c2ccc(C(F)(F)F)cc2)CC12CC2`, the IC50 in experiment [1] was 1400 nM; in experiment [2], 16 nM. For the same compound, in the experiment listed under Homo sapiens, the Ratio IC50 came out at 88.
In the case of `CN(c1ncnc2[nH]ccc12)[C@H]1CN(S(=O)(=O)c2cccc([N+](=O)[O-])c2)CC12CC2`, the IC50 in experiment [1] is 5.5 nM; in experiment [2], 1.4 nM. Besides, the Ratio IC50 in the experiment filed under Homo sapiens amounted to 3.9.
For the compound `CN(c1ncnc2[nH]ccc12)[C@H]1CN(C(=O)c2cccnc2)CC12CC2`, the results for the IC50 in experiment [1] and in experiment [2] were 7800 nM and 160 nM, respectively. In addition, in the experiment listed under Homo sapiens, the Ratio IC50 worked out at 49.
As for `CN(c1ncnc2[nH]ccc12)[C@H]1CN(C(=O)Nc2ccc(Cl)c(Cl)c2)CC12CC2`, the values for the IC50 in experiment [1] and in experiment [2] were 1300 nM and 40 nM, respectively. Further, the Ratio IC50 in the experiment listed under Homo sapiens is 33.
`CN(c1ncnc2[nH]ccc12)[C@H]1CN(C(=O)NC2CCCCC2)CC12CC2`: the results for the concentration for half-maximal inhibition (IC50) in experiment [1] and in experiment [2] were 4400 nM and 69 nM, respectively. The Ratio IC50 in the experiment filed under Homo sapiens is 64.
Taken in the same sequence, the figures for `CN(c1ncnc2[nH]ccc12)[C@H]1CN(C(=S)Nc2cc(C(F)(F)F)cc(C(F)(F)F)c2)CC12CC2` were 11000 nM, 470 nM and 23.
The matching figures for `CN(c1ncnc2[nH]ccc12)[C@H]1CN(C(=O)C2CC2)CC12CC2`: 1200 nM, 170 nM and 7.1.
Consider `CN(c1ncnc2[nH]ccc12)[C@H]1CN(C(=O)Nc2ccccc2-c2ccccc2)CC12CC2`, for which the IC50 in experiment [1] turned out to be 9100 nM; in experiment [2], 1500 nM. Also, the Ratio IC50 in the experiment listed under Homo sapiens was found to be 6.1.
As for `Cc1cccc(S(=O)(=O)N2C[C@H](N(C)c3ncnc4[nH]ccc34)C3(CC3)C2)c1`, the IC50 in experiment [1] amounted to 66 nM; in experiment [2] it was 12 nM. In addition, the Ratio IC50 in the experiment filed under Homo sapiens turned out to be 5.5.
The matching figures for `CCCCNC(=O)N1C[C@H](N(C)c2ncnc3[nH]ccc23)C2(CC2)C1`: 2800 nM, 75 nM and 37.
`CC(C)S(=O)(=O)N1C[C@H](N(C)c2ncnc3[nH]ccc23)C2(CC2)C1`: the 50% inhibitory concentration (IC50) in experiment [1] amounted to 130 nM; in experiment [2], 20 nM. Further, the Ratio IC50 in the experiment filed under Homo sapiens is 6.5.
`CN(c1ncnc2[nH]ccc12)[C@H]1CN(C(=O)c2ccccc2)CC12CC2`: the IC50 turned out to be 6300 nM in experiment [1] and 150 nM in experiment [2]. Moreover, the Ratio IC50 in the experiment filed under Homo sapiens worked out at 42.
Turning to `CN(c1ncnc2[nH]ccc12)[C@H]1CN(S(=O)(=O)c2ccc([N+](=O)[O-])cc2)CC12CC2`, the figures for the IC50 in experiment [1] and in experiment [2] were 30 nM and 6.3 nM, respectively. In addition, the Ratio IC50 in the experiment listed under Homo sapiens was determined as 4.8.
As to `CN(c1ncnc2[nH]ccc12)[C@H]1CN(C(=O)c2cccc(C(F)(F)F)c2)CC12CC2`, the 50% inhibitory concentration (IC50) in experiment [1] amounted to 11000 nM; in experiment [2], 420 nM. Moreover, the Ratio IC50 in the experiment filed under Homo sapiens was determined as 26.
Take `CN(c1ncnc2[nH]ccc12)[C@H]1CN(C(=O)c2ccccc2C(F)(F)F)CC12CC2`: the IC50 in experiment [1] is 9100 nM; in experiment [2], 500 nM. Moreover, in the experiment filed under Homo sapiens, the Ratio IC50 worked out at 18.
The matching figures for `CC(=O)NCC(=O)N1C[C@H](N(C)c2ncnc3[nH]ccc23)C2(CC2)C1`: 16000 nM, 520 nM and 31.
Regarding `CN(c1ncnc2[nH]ccc12)[C@H]1CN(S(=O)(=O)c2ccc3ccccc3c2)CC12CC2`, the results for the IC50 in experiment [1] and in experiment [2] were 150 nM and 17 nM, respectively. Moreover, the Ratio IC50 in the experiment listed under Homo sapiens came to 8.8.
Take `CN(c1ncnc2[nH]ccc12)[C@H]1CN(S(=O)(=O)c2ccccc2C#N)CC12CC2`: the results for the IC50 in experiment [1] and in experiment [2] were 480 nM and 50 nM, respectively. The Ratio IC50 in the experiment filed under Homo sapiens came out at 9.6.
The matching figures for `CCCS(=O)(=O)N1C[C@H](N(C)c2ncnc3[nH]ccc23)C2(CC2)C1`: 36 nM, 6.9 nM and 5.2.
The matching figures for `CN(c1ncnc2[nH]ccc12)[C@H]1CN(S(=O)(=O)N2CCOCC2)CC12CC2`: 260 nM, 31 nM and 8.4.
